ChEMBL document CHEMBL1157638, “Fluorescent epigenetic small molecule induces expression of the tumor suppressor ras-association domain family 1A and inhibits human prostate xenograft” (J Med Chem, 2010)

Key:
786-0 = experiment: Growth inhibition of human 786-0 cells assessed as cell growth at 10 nM relative to untreated control; format: functional; settings: read-out: Activity
COLO 205 = experiment: Growth inhibition of human COLO205 cells assessed as cell growth at 1 nM relative to untreated control; format: functional; settings: read-out: Activity
U-251 [1] = experiment: Growth inhibition of human U251 cells; format: functional
SK-MEL-5 = experiment: Growth inhibition of human SK-MEL-5 cells; format: functional
PC-3 = experiment: Antitumor activity against human PC3 cells xenografted in athymic BALB/c mouse assessed as reduction in tumor volume at 10 mg/kg, ip dosed every other day for 28 days relative to untreated control; format: functional; design: scale not given: the % may be the effect or the level left; settings: route intraperitoneal
Method in brief: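 Male athymic Balb/c nude mice (18-22 g) got 3 × 10⁶ PC-3 cells subcutaneously in the right axillary region. After one week they were randomized into two groups of four. Dosing was 10 mg/kg ip or vehicle once every other day for 28 days. Vehicle was DMSO stock diluted in 1:1 PEG 400/PBS. Tumour volume was measured by caliper as length × width × height/2. Data are mean ± SEM (n = 4).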

NCI/ADR-RES = experiment: Growth inhibition of human NCI/ADR-RES cells assessed as cell growth at 10 uM relative to untreated control; format: functional; settings: read-out: Activity
U-251 [2] = experiment: Growth inhibition of human U251 cells assessed as cell growth at 10 nM relative to untreated control; format: functional; settings: read-out: Activity
TK-10 = experiment: Growth inhibition of human TK10 cells assessed as cell growth at 10 nM relative to untreated control; format: functional; settings: read-out: Activity
SNB-19 = experiment: Growth inhibition of human SNB19 cells assessed as cell growth at 100 nM relative to untreated control; format: functional; settings: read-out: Activity
MCF7 [3] = experiment: Growth inhibition of human MCF7 cells assessed as cell growth at 10 nM relative to untreated control; format: functional; settings: read-out: Activity
[4] = Therapeutic index, ratio of toxic dose in BALB/c mouse to antitumor dose in human PC3 cells xenografted BALB/c mouse; format: cell-based, PC-3; settings: in vivo, read-out: TI
MOLT-4 = experiment: Growth inhibition of human MOLT4 cells assessed as cell growth at 100 nM relative to untreated control; format: functional; settings: read-out: Activity
MDA-MB-231 = experiment: Growth inhibition of human MDA-MB-231 cells assessed as cell growth at 1 uM relative to untreated control; format: functional; settings: read-out: Activity
UACC-62 [5] = experiment: Growth inhibition of human UACC62 cells; format: functional
OVCAR-5 = experiment: Growth inhibition of human OVCAR5 cells assessed as cell growth at 10 nM relative to untreated control; format: functional; settings: read-out: Activity
M14 [6] = experiment: Growth inhibition of human M14 cells; format: functional
CCRF-CEM [7] = experiment: Growth inhibition of human CCRF-CEM cells assessed as cell growth at 1 nM relative to untreated control; format: functional; settings: read-out: Activity
M14 [8] = experiment: Growth inhibition of human M14 cells assessed as cell growth at 10 nM relative to untreated control; format: functional; settings: read-out: Activity
HL-60(TB) [9] = experiment: Growth inhibition of human HL-60(TB) cells; format: functional; settings: read-out: LC50 (the source's name)
NCI-H226 [10] = experiment: Growth inhibition of human NCI-H226 cells assessed as cell growth at 100 nM relative to untreated control; format: functional; settings: read-out: Activity
MCF7 [11] = experiment: Growth inhibition of human MCF7 cells assessed as cell growth at 1 uM relative to untreated control; format: functional; settings: read-out: Activity
K562 = experiment: Growth inhibition of human K562 cells assessed as cell growth at 10 uM relative to untreated control; format: functional; settings: read-out: Activity
LOX IMVI = experiment: Growth inhibition of human LOXIMVI cells assessed as cell growth at 1 uM relative to untreated control; format: functional; settings: read-out: Activity
ACHN = experiment: Growth inhibition of human ACHN cells assessed as cell growth at 1 uM relative to untreated control; format: functional; settings: read-out: Activity
KM12 = experiment: Growth inhibition of human KM12 cells assessed as cell growth at 100 nM relative to untreated control; format: functional; settings: read-out: Activity
HOP-62 [12] = experiment: Growth inhibition of human HOP62 cells; format: functional
Method in brief: (§1)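 Run externally at the National Cancer Institute as a 59-cell-line panel screen, with concentrations up to 100 μM. Growth was scored relative to control, where negative growth or total cell kill was possible. Data are in the Supporting Information.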

NCI-H522 = experiment: Growth inhibition of human NCI-H522 cells assessed as cell growth at 10 uM relative to untreated control; format: functional; settings: read-out: Activity
HL-60(TB) [13] = experiment: Growth inhibition of human HL-60(TB) cells assessed as cell growth at 100 nM relative to untreated control; format: functional; settings: read-out: Activity
SF-268 = experiment: Growth inhibition of human SF268 cells assessed as cell growth at 1 uM relative to untreated control; format: functional; settings: read-out: Activity
SK-MEL-28 = experiment: Growth inhibition of human SK-MEL-28 cells assessed as cell growth at 1 nM relative to untreated control; format: functional; settings: read-out: Activity
HOP-62 [14] = experiment: Growth inhibition of human HOP62 cells assessed as cell growth at 1 uM relative to untreated control; format: functional; settings: read-out: Activity; method in brief: as §1
BT-549 = experiment: Growth inhibition of human BT549 cells assessed as cell growth at 1 nM relative to untreated control; format: functional; settings: read-out: Activity
SK-MEL-2 [15] = experiment: Growth inhibition of human SK-MEL-2 cells assessed as cell growth at 10 nM relative to untreated control; format: functional; settings: read-out: Activity
[16] = Growth inhibition of human […] cells assessed as cell growth at 10 nM relative to untreated control; format: functional; settings: read-out: Activity
UACC-62 [17] = experiment: Growth inhibition of human UACC62 cells assessed as cell growth at 1 nM relative to untreated control; format: functional; settings: read-out: Activity
SK-MEL-2 [18] = experiment: Growth inhibition of human SK-MEL-2 cells; format: functional
SNB-75 = experiment: Growth inhibition of human SNB75 cells assessed as cell growth at 1 nM relative to untreated control; format: functional; settings: read-out: Activity
SF-539 = experiment: Growth inhibition of human SF539 cells assessed as cell growth at 1 nM relative to untreated control; format: functional; settings: read-out: Activity
CCRF-CEM [19] = experiment: Growth inhibition of human CCRF-CEM cells; format: functional
MDA-MB-435 = experiment: Growth inhibition of human MDA-MB-435 cells assessed as cell growth at 1 uM relative to untreated control; format: functional; settings: read-out: Activity
NCI-H226 [20] = experiment: Growth inhibition of human NCI-H226 cells assessed as cell growth at 10 uM relative to untreated control; format: functional; settings: read-out: Activity
NCI-H226 [21] = experiment: Growth inhibition of human NCI-H226 cells assessed as cell growth at 1 nM relative to untreated control; format: functional; settings: read-out: Activity
A549 = experiment: Growth inhibition of human A549 cells; format: functional
NCI-H23 = experiment: Growth inhibition of human NCI-H23 cells assessed as cell growth at 1 nM relative to untreated control; format: functional; settings: read-out: Activity
[22] = read-out: LC50 (the source's name)

Question: With `COc1ccc2c(c1)[nH]c1c(C)c(OS(=O)(=O)c3cccc4c(N(C)C)cccc34)ccc12` as the compound, how does the growth at 0.01 µM (786-0) read?
Answer: 103%

Question: What about the growth at 0.001 µM (COLO 205) of the same compound?
Answer: 104%

Question: What about the GI50 (U-251 [1]) of the same compound?
Answer: 4.28 µM

Question: And the TGI (U-251 [1])?
Answer: > 100 µM

Question: What about the CC50 (U-251 [1]; [22]) of the same compound?
Answer: > 100 µM

Question: And the GI50 (SK-MEL-5)?
Answer: 2.73 µM

Question: And the TGI (SK-MEL-5)?
Answer: 9.34 µM

Question: And the CC50 (SK-MEL-5; [22])?
Answer: > 100 µM

Question: What about the Activity (PC-3) of the same compound?
Answer: 40%

Question: And the growth at 10 µM (NCI/ADR-RES)?
Answer: 15%

Question: And the growth at 0.01 µM (U-251 [2])?
Answer: 98%

Question: What about the growth at 0.01 µM (TK-10) of the same compound?
Answer: 94%

Question: What about the growth at 0.1 µM (SNB-19) of the same compound?
Answer: 88%

Question: And the growth at 0.01 µM (MCF7 [3])?
Answer: 86%

Question: And the selectivity ratio [4]?
Answer: > 55

Question: And the growth at 0.1 µM (MOLT-4)?
Answer: 99%

Question: What about the growth at 1 µM (MDA-MB-231) of the same compound?
Answer: 49%

Question: And the GI50 (UACC-62 [5])?
Answer: 3.39 µM

Question: What about the TGI (UACC-62 [5]) of the same compound?
Answer: > 100 µM

Question: And the CC50 (UACC-62 [5]; [22])?
Answer: > 100 µM

Question: And the growth at 0.01 µM (OVCAR-5)?
Answer: 106%

Question: What about the GI50 (M14 [6]) of the same compound?
Answer: 50.2 µM

Question: And the TGI (M14 [6])?
Answer: > 100 µM

Question: What about the CC50 (M14 [6]; [22]) of the same compound?
Answer: > 100 µM

Question: And the growth at 0.001 µM (CCRF-CEM [7])?
Answer: 99%

Question: And the growth at 0.01 µM (M14 [8])?
Answer: 105%

Question: And the CC50 (HL-60(TB) [9])?
Answer: > 100 µM

Question: And the growth at 0.1 µM (NCI-H226 [10])?
Answer: 85%

Question: What about the growth at 1 µM (MCF7 [11]) of the same compound?
Answer: 10%

Question: What about the growth at 10 µM (K562) of the same compound?
Answer: 5%

Question: What about the growth at 1 µM (LOX IMVI) of the same compound?
Answer: 31%

Question: What about the growth at 1 µM (ACHN) of the same compound?
Answer: 43%

Question: What about the growth at 0.1 µM (KM12) of the same compound?
Answer: 97%

Question: What about the GI50 (HOP-62 [12]) of the same compound?
Answer: 17.3 µM

Question: And the TGI (HOP-62 [12])?
Answer: > 100 µM

Question: What about the CC50 (HOP-62 [12]; [22]) of the same compound?
Answer: > 100 µM

Question: What about the growth at 10 µM (NCI-H522) of the same compound?
Answer: 37%

Question: What about the growth at 0.1 µM (HL-60(TB) [13]) of the same compound?
Answer: 69%

Question: And the growth at 1 µM (SF-268)?
Answer: 44%

Question: What about the growth at 0.001 µM (SK-MEL-28) of the same compound?
Answer: 99%

Question: And the growth at 1 µM (HOP-62 [14])?
Answer: 55%

Question: And the growth at 0.001 µM (BT-549)?
Answer: 100%

Question: What about the growth at 0.01 µM (SK-MEL-2 [15]) of the same compound?
Answer: 110%

Question: And the growth at 0.01 µM [16]?
Answer: 58%

Question: And the growth at 0.001 µM (UACC-62 [17])?
Answer: 89%

Question: And the GI50 (SK-MEL-2 [18])?
Answer: 10 µM

Question: What about the TGI (SK-MEL-2 [18]) of the same compound?
Answer: > 100 µM

Question: What about the CC50 (SK-MEL-2 [18]; [22]) of the same compound?
Answer: > 100 µM

Question: And the growth at 0.001 µM (SNB-75)?
Answer: 107%

Question: And the growth at 0.001 µM (SF-539)?
Answer: 104%

Question: And the GI50 (CCRF-CEM [19])?
Answer: 2.88 µM

Question: And the TGI (CCRF-CEM [19])?
Answer: > 100 µM

Question: What about the CC50 (CCRF-CEM [19]; [22]) of the same compound?
Answer: > 100 µM

Question: What about the growth at 1 µM (MDA-MB-435) of the same compound?
Answer: -5%

Question: And the growth at 10 µM (NCI-H226 [20])?
Answer: 39%

Question: And the growth at 0.001 µM (NCI-H226 [21])?
Answer: 91%

Question: And the GI50 (A549)?
Answer: 4.98 µM

Question: And the TGI (A549)?
Answer: > 100 µM

Question: And the CC50 (A549; [22])?
Answer: > 100 µM

Question: What about the growth at 0.001 µM (NCI-H23) of the same compound?
Answer: 89%
